Data from ChEMBL document CHEMBL5058577, “EUbOPEN Chemogenomics Library 2 (Multiplex)” (2022).

Tested on: HEK-293T
Assay: Multiplex assay against HEK293T
Type: toxicity, cell-based
Settings: human
In short: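 Values for tubulin, mitochondrial-mass and membrane-permeability phenotypes are per cents of cells with healthy nuclei. These cells were identified by CellPathfinder machine-learning gating of live cells that had been stained at seeding with Hoechst33342, BioTracker Green Microtubule Cytoskeleton Dye, MitoTracker Red and Annexin V Alexa Fluor 680 and imaged on a CQ1 microscope at 37°C and 5% CO2 after compound addition. The gating first set Hoechst high-intensity objects apart from normal cells, then split normal cells into healthy, pyknosed or fragmented nuclei, and pyknosed cells into mitotic or apoptotic.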

[1] = 12 h, 1 µM, compound concentration 1 uM, replicate 1
[2] = 12 h, 1 µM, compound concentration 1 uM, replicate 2
[3] = 12 h, 10 µM, compound concentration 10 uM, replicate 1
[4] = 12 h, 10 µM, compound concentration 10 uM, replicate 2
[5] = 24 h, 1 µM, compound concentration 1 uM, replicate 1
[6] = 24 h, 1 µM, compound concentration 1 uM, replicate 2
[7] = 24 h, 10 µM, compound concentration 10 uM, replicate 1
[8] = 24 h, 10 µM, compound concentration 10 uM, replicate 2
[9] = 48 h, 1 µM, compound concentration 1 uM, replicate 1
[10] = 48 h, 1 µM, compound concentration 1 uM, replicate 2
[11] = 48 h, 10 µM, compound concentration 10 uM, replicate 1
[12] = 48 h, 10 µM, compound concentration 10 uM, replicate 2

## C=CCN1C[C@H](C(=O)N(CCCN(C)C)C(=O)NCC)C[C@@H]2c3cccc4[nH]cc(c34)C[C@H]21 [CABERGOLINE]
[1]
  Population Apoptotic (%): 36%
  Population Fragmented Nuclei (%): 4%
  Population Healthy Nuclei (%): 76%
  Population Hoechst High Intensity Objects (%): 8%
  Population Membrane Permeable-Phenotype (%): 0%
  Population Mitochondria Different-Phenotype (%): 51%
  Population Mitotic Cells (%): 63%
  Population Normal (%): 91%
  Population Pyknosed Nuclei (%): 18%
  Population Tubulin-Different-Phenotype (%): 41%
  Total Cell Count: 370
[2]
  Population Apoptotic (%): 37%
  Population Fragmented Nuclei (%): 5%
  Population Healthy Nuclei (%): 79%
  Population Mitochondria Different-Phenotype (%): 68%
  Population Mitotic Cells (%): 62%
  Population Pyknosed Nuclei (%): 14%
  Population Tubulin-Different-Phenotype (%): 24%
  Total Cell Count: 322
[3]
  Population Apoptotic (%): 53%
  Population Fragmented Nuclei (%): 8%
  Population Healthy Nuclei (%): 76%
  Population Hoechst High Intensity Objects (%): 12%
  Population Membrane Permeable-Phenotype (%): 0%
  Population Mitochondria Different-Phenotype (%): 65%
  Population Mitotic Cells (%): 46%
  Population Normal (%): 87%
  Population Pyknosed Nuclei (%): 14%
  Population Tubulin-Different-Phenotype (%): 54%
  Total Cell Count: 438
[4]
  Population Apoptotic (%): 60%
  Population Fragmented Nuclei (%): 6%
  Population Healthy Nuclei (%): 78%
  Population Hoechst High Intensity Objects (%): 8%
  Population Mitochondria Different-Phenotype (%): 81%
  Population Mitotic Cells (%): 40%
  Population Normal (%): 91%
  Population Tubulin-Different-Phenotype (%): 55%
  Total Cell Count: 371
[5]
  Population Apoptotic (%): 43%
  Population Fragmented Nuclei (%): 9%
  Population Healthy Nuclei (%): 80%
  Population Hoechst High Intensity Objects (%): 4%
  Population Membrane Permeable-Phenotype (%): 1%
  Population Mitochondria Different-Phenotype (%): 29%
  Population Mitotic Cells (%): 56%
  Population Normal (%): 95%
  Population Pyknosed Nuclei (%): 10%
  Population Tubulin-Different-Phenotype (%): 20%
  Total Cell Count: 512
[6]
  Population Apoptotic (%): 40%
  Population Fragmented Nuclei (%): 6%
  Population Healthy Nuclei (%): 83%
  Population Hoechst High Intensity Objects (%): 6%
  Population Membrane Permeable-Phenotype (%): 0%
  Population Mitochondria Different-Phenotype (%): 46%
  Population Mitotic Cells (%): 59%
  Population Normal (%): 93%
  Population Pyknosed Nuclei (%): 9%
  Population Tubulin-Different-Phenotype (%): 19%
  Total Cell Count: 406
[7]
  Population Apoptotic (%): 37%
  Population Fragmented Nuclei (%): 10%
  Population Healthy Nuclei (%): 77%
  Population Hoechst High Intensity Objects (%): 8%
  Population Membrane Permeable-Phenotype (%): 0%
  Population Mitochondria Different-Phenotype (%): 51%
  Population Mitotic Cells (%): 62%
  Population Normal (%): 91%
  Population Pyknosed Nuclei (%): 11%
  Population Tubulin-Different-Phenotype (%): 48%
  Total Cell Count: 556
[8]
  Population Apoptotic (%): 42%
  Population Healthy Nuclei (%): 79%
  Population Hoechst High Intensity Objects (%): 12%
  Population Mitochondria Different-Phenotype (%): 64%
  Population Mitotic Cells (%): 57%
  Population Normal (%): 87%
  Population Pyknosed Nuclei (%): 9%
  Population Tubulin-Different-Phenotype (%): 43%
  Total Cell Count: 425
[9]
  Population Apoptotic (%): 13%
  Population Fragmented Nuclei (%): 12%
  Population Healthy Nuclei (%): 80%
  Population Hoechst High Intensity Objects (%): 4%
  Population Membrane Permeable-Phenotype (%): 1%
  Population Mitochondria Different-Phenotype (%): 21%
  Population Mitotic Cells (%): 86%
  Population Normal (%): 95%
  Population Pyknosed Nuclei (%): 7%
  Population Tubulin-Different-Phenotype (%): 16%
  Total Cell Count: 763
[10]
  Population Apoptotic (%): 35%
  Population Fragmented Nuclei (%): 11%
  Population Healthy Nuclei (%): 81%
  Population Hoechst High Intensity Objects (%): 3%
  Population Mitochondria Different-Phenotype (%): 23%
  Population Mitotic Cells (%): 65%
  Population Normal (%): 96%
  Population Pyknosed Nuclei (%): 6%
  Population Tubulin-Different-Phenotype (%): 10%
  Total Cell Count: 633
[11]
  Population Apoptotic (%): 26%
  Population Fragmented Nuclei (%): 13%
  Population Healthy Nuclei (%): 76%
  Population Hoechst High Intensity Objects (%): 5%
  Population Membrane Permeable-Phenotype (%): 0%
  Population Mitochondria Different-Phenotype (%): 35%
  Population Mitotic Cells (%): 73%
  Population Normal (%): 94%
  Population Pyknosed Nuclei (%): 9%
  Population Tubulin-Different-Phenotype (%): 25%
  Total Cell Count: 786
[12]
  Population Apoptotic (%): 43%
  Population Fragmented Nuclei (%): 10%
  Population Healthy Nuclei (%): 82%
  Population Hoechst High Intensity Objects (%): 6%
  Population Mitochondria Different-Phenotype (%): 32%
  Population Mitotic Cells (%): 56%
  Population Normal (%): 93%
  Population Pyknosed Nuclei (%): 6%
  Population Tubulin-Different-Phenotype (%): 20%
  Total Cell Count: 676
